Calls of active or inactive are those of the source. No cut-off for these calls is given here.
How the values were obtained:
Rattus norvegicus [1] = assay: Antianxietic activity in Wistar rat assessed as increase in number of shocks accepted at 0.3 to 3 mg/kg, ip measured for 5 mins by Vogel conflict drinking test; type: functional, organism-based
[2] = target: Muscarinic acetylcholine receptor M5 (Homo sapiens) (UniProt P08912); assay: Displacement of [3H]4-DAMP from human recombinant muscarinic M5 receptor expressed in CHO cells after 60 mins by scintillation counting; type: cell-based
Chain of Muscarinic acetylcholine receptor M5 (Homo sapiens) (P08912 whole entry): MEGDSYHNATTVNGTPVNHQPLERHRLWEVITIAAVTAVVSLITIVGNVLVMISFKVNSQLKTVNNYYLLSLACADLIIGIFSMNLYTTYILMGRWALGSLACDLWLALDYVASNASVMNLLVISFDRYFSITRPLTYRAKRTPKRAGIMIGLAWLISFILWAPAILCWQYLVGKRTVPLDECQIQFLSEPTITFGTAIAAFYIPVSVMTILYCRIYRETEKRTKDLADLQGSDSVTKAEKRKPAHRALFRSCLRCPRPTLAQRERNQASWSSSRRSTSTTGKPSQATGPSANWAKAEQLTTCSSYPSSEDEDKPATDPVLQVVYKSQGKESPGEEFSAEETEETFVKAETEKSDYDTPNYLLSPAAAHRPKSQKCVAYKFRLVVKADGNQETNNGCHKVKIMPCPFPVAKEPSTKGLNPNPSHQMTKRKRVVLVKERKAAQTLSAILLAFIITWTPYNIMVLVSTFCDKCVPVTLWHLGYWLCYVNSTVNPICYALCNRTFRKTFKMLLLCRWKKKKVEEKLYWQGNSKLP

[3] = target: Adrenergic receptor alpha-1 (Rattus norvegicus) (UniProt P15823+P23944+P43140); assay: Displacement of [3H]prazosin from rat cerebral cortex adrenergic alpha 1 receptor after 60 mins by scintillation counting
[4] = target: T1, 5-hydroxytryptamine receptor 1A (Homo sapiens, UniProt P08908); assay: Displacement of [3H]-8-OH-DPAT from human 5-HT1A receptor expressed in HEK293 cells by microbeta liquid scintillation counting; type: cell-based
T1 sequence (P08908 whole entry): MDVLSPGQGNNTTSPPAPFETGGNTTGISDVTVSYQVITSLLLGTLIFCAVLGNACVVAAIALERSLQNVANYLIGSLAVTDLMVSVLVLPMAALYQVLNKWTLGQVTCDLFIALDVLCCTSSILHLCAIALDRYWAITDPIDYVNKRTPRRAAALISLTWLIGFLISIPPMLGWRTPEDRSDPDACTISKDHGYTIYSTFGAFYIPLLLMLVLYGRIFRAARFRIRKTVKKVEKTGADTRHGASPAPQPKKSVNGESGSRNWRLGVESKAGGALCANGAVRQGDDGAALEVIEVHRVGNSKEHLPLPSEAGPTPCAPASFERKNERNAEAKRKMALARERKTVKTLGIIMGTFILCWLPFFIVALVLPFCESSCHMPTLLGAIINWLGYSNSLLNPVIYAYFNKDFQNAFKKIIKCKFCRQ
Method in brief: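 Ki values reported as the mean of two independent radioligand binding experiments.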

Cytochrome P450 2D6 = Cytochrome P450 2D6 (Homo sapiens, UniProt P10635); assay: Inhibition of human CYP2D6 expressed in supersomes assessed as bufuralol 1'-hydroxylation after 15 mins by HPLC analysis; type: ADME
Chain of Cytochrome P450 2D6 (P10635 whole entry): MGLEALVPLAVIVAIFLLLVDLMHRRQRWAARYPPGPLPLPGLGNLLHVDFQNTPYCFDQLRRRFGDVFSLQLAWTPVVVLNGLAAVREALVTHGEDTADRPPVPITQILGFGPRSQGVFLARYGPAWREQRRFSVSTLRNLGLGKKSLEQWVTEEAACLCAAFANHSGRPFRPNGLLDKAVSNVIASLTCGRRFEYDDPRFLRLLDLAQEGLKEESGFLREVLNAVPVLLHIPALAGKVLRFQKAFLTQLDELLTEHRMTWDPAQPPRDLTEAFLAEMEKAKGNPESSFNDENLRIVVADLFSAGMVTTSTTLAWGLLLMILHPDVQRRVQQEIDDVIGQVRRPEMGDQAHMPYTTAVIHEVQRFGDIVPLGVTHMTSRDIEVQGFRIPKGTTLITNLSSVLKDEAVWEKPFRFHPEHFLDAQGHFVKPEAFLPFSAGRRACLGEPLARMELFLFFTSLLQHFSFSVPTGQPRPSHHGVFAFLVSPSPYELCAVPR

Rattus norvegicus [5] = assay: Antidepressant activity in Sprague-Dawley rat assessed as increase in climbing time at 0.1 mg/kg, ip adminstered 60 mins prior to testing measured for 5 mins by forced swimming test; type: functional, organism-based
Method in brief: (§1)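 Modified forced swim test in rats with i.p. dosing. Immobility time and climbing time were scored. Data are mean ± SEM, n = 7–8 animals per group, compared against the vehicle-treated group.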

Homo sapiens [6] = species on record: Homo sapiens; assay: Selectivity ratio of Ki for human 5-HT2A receptor expressed in HEK293 cells to Ki for human 5-HT6 receptor expressed in HEK293 cells; type: cell-based
Rattus norvegicus [7] = assay: Antianxietic activity in Wistar rat assessed as increase in number of licks accepted at 0.3 to 3 mg/kg, ip measured for 5 mins by Vogel conflict drinking test; type: functional, organism-based
Rattus norvegicus [8] = assay: Antidepressant activity in Sprague-Dawley rat assessed as reduction in immobility time at 0.1 mg/kg, ip adminstered 60 mins prior to testing measured for 5 mins by forced swimming test; type: functional, organism-based; method in brief: as §1
Homo sapiens [9] = species on record: Homo sapiens; assay: Selectivity ratio of Ki for human 5-HT1A receptor expressed in HEK293 cells to Ki for human 5-HT6 receptor expressed in HEK293 cells; type: cell-based
Cytochrome P450 2C19 = Cytochrome P450 2C19 (Homo sapiens, UniProt P33261); assay: Inhibition of human CYP2C19 expressed in supersomes assessed as perazine N-demethylation after 15 mins by HPLC analysis; type: ADME
Chain of Cytochrome P450 2C19 (P33261 whole entry): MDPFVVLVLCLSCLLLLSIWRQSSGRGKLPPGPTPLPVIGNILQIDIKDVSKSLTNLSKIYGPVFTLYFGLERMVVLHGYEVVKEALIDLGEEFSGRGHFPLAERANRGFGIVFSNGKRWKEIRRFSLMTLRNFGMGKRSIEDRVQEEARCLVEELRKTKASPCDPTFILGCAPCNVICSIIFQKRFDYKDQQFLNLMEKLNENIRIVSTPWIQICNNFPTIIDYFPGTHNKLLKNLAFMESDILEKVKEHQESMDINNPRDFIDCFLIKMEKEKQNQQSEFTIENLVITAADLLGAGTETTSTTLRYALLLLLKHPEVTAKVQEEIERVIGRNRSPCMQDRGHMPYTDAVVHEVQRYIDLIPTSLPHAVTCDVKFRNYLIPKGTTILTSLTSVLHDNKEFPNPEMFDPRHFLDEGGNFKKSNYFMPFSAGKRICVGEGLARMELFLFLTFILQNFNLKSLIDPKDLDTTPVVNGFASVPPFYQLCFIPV

Rattus norvegicus [10] = assay: Antianxietic activity in Wistar rat assessed as increase in number of licks accepted at 0.1 to 1 mg/kg, ip measured for 5 mins by Vogel conflict drinking test; type: functional, organism-based
Rattus norvegicus [11] = assay: Antianxietic activity in Wistar rat assessed as increase in number of shocks accepted at 0.1 to 1 mg/kg, ip measured for 5 mins by Vogel conflict drinking test; type: functional, organism-based

Compound	Activity (Rattus norvegicus [1])	inhibition [2] [%]	inhibition [3] [%]	Ki [4] [µM]	IC50 (Cytochrome P450 2D6) [µM]	Activity (Rattus norvegicus [5])	Ratio Ki (Homo sapiens [6])	Activity (Rattus norvegicus [7])	Activity (Rattus norvegicus [8])	Ratio Ki (Homo sapiens [9])	IC50 (Cytochrome P450 2C19) [µM]	Activity (Rattus norvegicus [10])	Activity (Rattus norvegicus [11])
COc1ccc2c(c1)c(C1=CCNCC1)cn2S(=O)(=O)c1cncc2ccccc12	inactive	3	40	5.01	> 100	Active	70	inactive	Active	70	> 100		
COc1ccc2c(c1)c(C1=CCNCC1)cn2S(=O)(=O)c1ccc2cccnc2c1			41	5.04	> 100		70			70	> 100	inactive	inactive
